Data taken from ChEMBL document CHEMBL4020710, “Discovery and evaluation of the hybrid of bromophenol and saccharide as potent and selective protein tyrosine phosphatase 1B inhibitors” (Eur J Med Chem, 2017).
Activity calls are given as the source filed them. No cut-off for these calls is given here.

Experiments:
[1] = target: T1, Tyrosine-protein phosphatase non-receptor type 1 (Homo sapiens) (UniProt P18031); experiment: Inhibition of recombinant PTP1B (unknown origin) at 10 uM using p-NPP as substrate after 30 mins by UV-spectroscopic analysis
T1 sequence (whole entry): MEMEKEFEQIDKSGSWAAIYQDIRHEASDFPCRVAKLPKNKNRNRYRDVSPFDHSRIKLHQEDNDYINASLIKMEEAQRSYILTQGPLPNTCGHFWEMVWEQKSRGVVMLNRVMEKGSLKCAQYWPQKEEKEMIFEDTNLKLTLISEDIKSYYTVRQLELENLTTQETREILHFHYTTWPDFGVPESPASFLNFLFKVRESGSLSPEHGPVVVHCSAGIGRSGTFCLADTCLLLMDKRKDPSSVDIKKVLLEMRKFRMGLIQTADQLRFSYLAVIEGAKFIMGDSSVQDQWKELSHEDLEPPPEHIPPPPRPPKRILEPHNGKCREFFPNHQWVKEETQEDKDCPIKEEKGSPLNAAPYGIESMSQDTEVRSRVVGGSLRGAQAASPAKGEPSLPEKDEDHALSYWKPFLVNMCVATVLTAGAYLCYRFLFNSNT

[2] = target: T2, Tyrosine-protein phosphatase non-receptor type 1 (Homo sapiens, UniProt P18031); experiment: Inhibition of recombinant PTP1B (unknown origin) using p-NPP as substrate after 30 mins by UV-spectroscopic analysis
T2 sequence (P18031 whole entry): T1 sequence (whole entry)

[3] = target: T1, Tyrosine-protein phosphatase non-receptor type 1 (Homo sapiens); experiment: Binding affinity to human PTP1B (1 to 321 residues) at 50 uM by SPR assay
[4] = system: C2C12; experiment: Effect on total IRbeta in mouse C2C12 cells at 0.1 to 1 uM after 8 hrs by Western blot analysis; type: ADME, cell-based; settings: c2c12, 8 h
[5] = system: C2C12; experiment: Effect on total Akt in mouse C2C12 cells at 0.1 to 1 uM after 8 hrs by Western blot analysis; type: ADME, cell-based; settings: c2c12, 8 h
[6] = Drug uptake in mouse C2C12 cells at 10 uM after 8 hrs by HPLC analysis; type: ADME, cell-based; settings: c2c12, 8 h
Summary of the method: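 C2C12 myotubes were exposed to 10 μM for 8 h, with DMSO-treated cells as the control. The medium was then removed and the cells disrupted. An equal amount of internal standard was added, cell debris was removed by filtration, and intracellular compound was quantified by HPLC.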

[7] = target: T3, Tyrosine-protein phosphatase non-receptor type 1 (Mus musculus) (UniProt P35821); experiment: Inhibition of PTP1B in mouse C2C12 cells assessed as increase in IRbeta phosphorylation at Y1146 residues in mouse C2C12 cells at 0.1 to 1 uM after 8 hrs by Western blot analysis; type: cell-based
T3 sequence (whole entry): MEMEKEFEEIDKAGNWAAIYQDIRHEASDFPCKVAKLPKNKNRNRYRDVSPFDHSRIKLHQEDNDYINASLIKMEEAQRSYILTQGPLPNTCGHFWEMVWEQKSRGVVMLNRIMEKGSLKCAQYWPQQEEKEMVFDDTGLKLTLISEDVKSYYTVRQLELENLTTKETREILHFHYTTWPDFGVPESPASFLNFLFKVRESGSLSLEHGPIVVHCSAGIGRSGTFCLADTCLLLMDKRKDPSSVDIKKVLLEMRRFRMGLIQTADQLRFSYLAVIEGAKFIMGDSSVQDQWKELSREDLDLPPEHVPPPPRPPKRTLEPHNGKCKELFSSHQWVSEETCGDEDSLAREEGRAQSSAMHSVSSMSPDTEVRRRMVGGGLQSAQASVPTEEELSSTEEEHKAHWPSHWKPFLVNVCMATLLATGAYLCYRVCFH

[8] = target: T4, Tyrosine-protein phosphatase non-receptor type 2 (Homo sapiens, UniProt P17706); experiment: Inhibition of TCPTP (unknown origin)
T4 sequence (P17706 whole entry): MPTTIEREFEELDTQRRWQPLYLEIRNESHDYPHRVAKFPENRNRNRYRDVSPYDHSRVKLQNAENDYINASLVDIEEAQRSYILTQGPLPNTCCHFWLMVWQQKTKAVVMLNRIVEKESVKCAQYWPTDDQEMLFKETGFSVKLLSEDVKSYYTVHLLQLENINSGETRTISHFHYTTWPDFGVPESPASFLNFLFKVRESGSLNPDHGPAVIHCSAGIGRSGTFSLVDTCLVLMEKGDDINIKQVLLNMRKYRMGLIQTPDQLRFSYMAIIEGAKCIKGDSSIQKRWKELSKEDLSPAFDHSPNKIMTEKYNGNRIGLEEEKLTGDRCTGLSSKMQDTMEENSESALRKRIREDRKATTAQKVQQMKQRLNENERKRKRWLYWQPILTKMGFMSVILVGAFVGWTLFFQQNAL

[9] = target: T5, Receptor-type tyrosine-protein phosphatase F (Homo sapiens, UniProt P10586); experiment: Inhibition of PTPLAR (unknown origin)
T5 sequence (P10586 whole entry): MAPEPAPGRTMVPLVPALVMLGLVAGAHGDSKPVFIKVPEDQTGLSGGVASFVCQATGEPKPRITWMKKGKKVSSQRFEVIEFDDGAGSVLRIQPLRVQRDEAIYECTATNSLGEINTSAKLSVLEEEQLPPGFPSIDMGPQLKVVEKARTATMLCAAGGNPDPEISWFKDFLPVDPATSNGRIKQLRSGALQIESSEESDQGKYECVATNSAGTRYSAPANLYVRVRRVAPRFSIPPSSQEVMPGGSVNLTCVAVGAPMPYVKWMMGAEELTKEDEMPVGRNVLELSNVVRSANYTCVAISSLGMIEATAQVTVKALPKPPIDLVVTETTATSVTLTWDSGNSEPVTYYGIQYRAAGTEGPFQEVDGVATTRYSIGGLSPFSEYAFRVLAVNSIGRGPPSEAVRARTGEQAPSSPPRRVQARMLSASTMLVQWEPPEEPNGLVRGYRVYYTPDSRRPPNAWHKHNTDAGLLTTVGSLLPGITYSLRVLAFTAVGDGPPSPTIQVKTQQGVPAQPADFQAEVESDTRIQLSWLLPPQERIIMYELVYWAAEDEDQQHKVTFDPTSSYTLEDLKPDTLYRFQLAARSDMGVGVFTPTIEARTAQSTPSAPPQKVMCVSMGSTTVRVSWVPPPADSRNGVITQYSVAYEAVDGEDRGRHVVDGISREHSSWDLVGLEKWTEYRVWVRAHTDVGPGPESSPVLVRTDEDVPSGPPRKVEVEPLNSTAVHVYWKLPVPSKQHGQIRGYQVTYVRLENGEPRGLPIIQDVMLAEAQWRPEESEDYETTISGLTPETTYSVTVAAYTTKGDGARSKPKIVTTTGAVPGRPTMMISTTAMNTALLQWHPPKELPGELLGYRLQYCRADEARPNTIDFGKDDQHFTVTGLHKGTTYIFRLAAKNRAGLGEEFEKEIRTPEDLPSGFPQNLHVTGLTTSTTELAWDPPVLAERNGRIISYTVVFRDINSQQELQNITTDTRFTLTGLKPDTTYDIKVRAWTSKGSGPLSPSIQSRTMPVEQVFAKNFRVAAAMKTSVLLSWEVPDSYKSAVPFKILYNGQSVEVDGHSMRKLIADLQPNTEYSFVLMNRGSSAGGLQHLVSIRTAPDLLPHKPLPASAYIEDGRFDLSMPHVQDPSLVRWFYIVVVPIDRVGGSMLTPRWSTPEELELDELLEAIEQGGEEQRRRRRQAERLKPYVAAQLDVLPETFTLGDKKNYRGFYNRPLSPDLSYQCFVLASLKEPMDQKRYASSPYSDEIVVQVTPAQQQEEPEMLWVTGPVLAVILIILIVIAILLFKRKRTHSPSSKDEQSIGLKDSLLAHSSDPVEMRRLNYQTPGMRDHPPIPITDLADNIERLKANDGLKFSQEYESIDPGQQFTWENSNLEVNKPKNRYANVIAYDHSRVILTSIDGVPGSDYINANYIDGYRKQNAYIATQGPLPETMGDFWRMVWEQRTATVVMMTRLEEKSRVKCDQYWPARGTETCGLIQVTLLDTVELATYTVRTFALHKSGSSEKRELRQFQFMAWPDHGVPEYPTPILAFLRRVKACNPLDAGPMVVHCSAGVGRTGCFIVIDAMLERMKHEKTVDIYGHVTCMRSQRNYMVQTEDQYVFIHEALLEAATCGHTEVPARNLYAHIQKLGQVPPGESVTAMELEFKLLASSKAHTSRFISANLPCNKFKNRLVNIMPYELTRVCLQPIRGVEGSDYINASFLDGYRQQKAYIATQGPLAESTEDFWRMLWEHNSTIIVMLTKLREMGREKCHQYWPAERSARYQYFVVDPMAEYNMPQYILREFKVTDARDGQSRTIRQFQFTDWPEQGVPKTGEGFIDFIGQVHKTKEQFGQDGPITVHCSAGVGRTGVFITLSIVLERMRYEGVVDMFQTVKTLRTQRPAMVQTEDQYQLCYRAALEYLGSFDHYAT

[10] = target: T3, Tyrosine-protein phosphatase non-receptor type 1 (Mus musculus); experiment: Inhibition of PTP1B in mouse C2C12 cells assessed as increase in Akt phosphorylation at S473 residues in mouse C2C12 cells at 0.1 to 1 uM after 8 hrs by Western blot analysis; type: cell-based
[11] = target: T5, Receptor-type tyrosine-protein phosphatase F; experiment: Inhibition of PTPLAR (unknown origin) at 20 ug/ml
[12] = species on record: Homo sapiens; experiment: Selectivity ratio of IC50 for TCPTP (unknown origin) to IC50 for recombinant PTP1B (unknown origin)
[13] = target: T1, Tyrosine-protein phosphatase non-receptor type 1 (Homo sapiens); experiment: Competitive inhibition of PTP1B (unknown origin) using p-NPP as substrate after 30 mins by Lineweaver-Burk plot analysis
[14] = target: T6, Tyrosine-protein phosphatase non-receptor type 11 (Homo sapiens, UniProt Q06124); experiment: Inhibition of SHP2 (unknown origin)
T6 sequence (Q06124 whole entry): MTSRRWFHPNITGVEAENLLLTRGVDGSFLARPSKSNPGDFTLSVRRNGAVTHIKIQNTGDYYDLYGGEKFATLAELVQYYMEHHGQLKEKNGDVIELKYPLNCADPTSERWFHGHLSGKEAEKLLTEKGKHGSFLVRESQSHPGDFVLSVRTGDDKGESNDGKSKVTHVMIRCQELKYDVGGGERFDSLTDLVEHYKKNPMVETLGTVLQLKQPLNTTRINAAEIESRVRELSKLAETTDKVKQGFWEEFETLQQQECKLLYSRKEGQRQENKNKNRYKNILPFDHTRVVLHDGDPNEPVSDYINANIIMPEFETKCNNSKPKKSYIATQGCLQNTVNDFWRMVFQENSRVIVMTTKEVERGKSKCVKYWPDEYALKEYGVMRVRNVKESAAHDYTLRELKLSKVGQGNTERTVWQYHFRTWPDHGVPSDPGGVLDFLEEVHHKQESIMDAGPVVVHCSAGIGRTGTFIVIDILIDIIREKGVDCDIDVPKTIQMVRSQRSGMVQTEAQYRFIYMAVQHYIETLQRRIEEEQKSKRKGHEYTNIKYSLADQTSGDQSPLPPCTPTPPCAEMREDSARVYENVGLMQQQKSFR

[15] = target: T3, Tyrosine-protein phosphatase non-receptor type 1 (Mus musculus); experiment: Inhibition of PTP1B in mouse C2C12 cells assessed as increase in IRS1 phosphorylation at Y632 residues at 0.25 to 1 uM after 8 hrs by Western blot analysis; type: cell-based
[16] = system: C2C12 (Mus musculus); experiment: Drug absorption in mouse C2C12 myotubes assessed per million cells at 10 uM after 8 hrs by HPLC analysis; settings: c2c12, 8 h

| SMILES | inhibition [1] | IC50 [2] | also measured |
| --- | --- | --- | --- |
| CC(C)(C)[Si](C)(C)Oc1cc(C(=O)O)cc(Br)c1O[Si](C)(C)C(C)(C)C | 24.2% | – | – |
| O=C(O[C@@H]1OC[C@@H](OC(=O)c2cc(O)c(O)c(Br)c2)[C@H](OC(=O)c2cc(O)c(O)c(Br)c2)[C@H]1OC(=O)c1cc(O)c(O)c(Br)c1)c1cc(O)c(O)c(Br)c1 | 99% | 0.2 µM | – |
| COc1cc(C(=O)OC2OC[C@@H](OC(=O)c3cc(Br)c(OC)c(OC)c3)[C@H](OC(=O)c3cc(Br)c(OC)c(OC)c3)[C@H]2OC(=O)c2cc(Br)c(OC)c(OC)c2)cc(Br)c1OC (single isomer, unassigned) | – | 1.11 µM | Activity [3]: inactive |
| O=C(OCCOC(=O)c1cc(O)c(O)c(Br)c1)c1cc(O)c(O)c(Br)c1 | 25% | – | – |
| COc1cc(C(=O)OC[C@H]2OC(OC(=O)c3cc(Br)c(O)c(OC)c3)[C@H](OC(=O)c3cc(Br)c(O)c(OC)c3)[C@@H]2OC(=O)c2cc(Br)c(O)c(OC)c2)cc(Br)c1O (stereo not given in full) | – | 1.5 µM | – |
| COc1cc(C(=O)OC[C@H]2OC(OC(=O)c3cc(Br)c(OC)c(OC)c3)[C@H](OC(=O)c3cc(Br)c(OC)c(OC)c3)[C@@H]2OC(=O)c2cc(Br)c(OC)c(OC)c2)cc(Br)c1OC (stereo not given in full) | – | 3.41 µM | – |
| O=C(OCC(COC(=O)c1ccc(O)c(O)c1)OC(=O)c1ccc(O)c(O)c1)c1ccc(O)c(O)c1 | – | 12.3 µM | – |
| O=C(OC[C@H]1OC(OC(=O)c2ccc(O)c(O)c2)[C@H](OC(=O)c2ccc(O)c(O)c2)[C@@H]1OC(=O)c1ccc(O)c(O)c1)c1ccc(O)c(O)c1 (stereo not given in full) | – | 2.2 µM | – |
| O=C(OCCOC(=O)c1ccc(O)c(O)c1)c1ccc(O)c(O)c1 | – | > 20 µM | – |
| CC(C)(C)[Si](C)(C)Oc1cc(C(=O)OCCOC(=O)c2cc(Br)c(O[Si](C)(C)C(C)(C)C)c(O[Si](C)(C)C(C)(C)C)c2)cc(Br)c1O[Si](C)(C)C(C)(C)C | 32.8% | – | – |
| O=C(OC[C@H]1OC(OC(=O)c2cc(O)c(O)c(Br)c2)[C@H](OC(=O)c2cc(O)c(O)c(Br)c2)[C@@H]1OC(=O)c1cc(O)c(O)c(Br)c1)c1cc(O)c(O)c(Br)c1 (stereo not given in full) | 96.4% | 0.19 µM | Activity [4]: Non-Toxic; Activity [5]: Non-Toxic; Drug uptake [6]: 36.9%; inhibition [7]: Active; IC50 [8]: 5.94 µM; IC50 [9]: Not Active; inhibition [10]: Active; inhibition [11]: < 25%; Activity [3]: Active; Ratio IC50 [12]: 32; inhibition [13]: Active; IC50 [14]: 15.9 µM; inhibition [15]: Active; Drug absorption [16]: 74 pmol |
| CC(C)(C)[Si](C)(C)Oc1cc(C(=O)OC2OC[C@@H](OC(=O)c3cc(Br)c(O[Si](C)(C)C(C)(C)C)c(O[Si](C)(C)C(C)(C)C)c3)[C@H](OC(=O)c3cc(Br)c(O[Si](C)(C)C(C)(C)C)c(O[Si](C)(C)C(C)(C)C)c3)[C@H]2OC(=O)c2cc(Br)c(O[Si](C)(C)C(C)(C)C)c(O[Si](C)(C)C(C)(C)C)c2)cc(Br)c1O[Si](C)(C)C(C)(C)C (stereo not given in full) | 41.9% | – | – |
| COc1cc(C(=O)OCC(COC(=O)c2cc(Br)c(O)c(OC)c2)OC(=O)c2cc(Br)c(O)c(OC)c2)cc(Br)c1O | – | 8.45 µM | – |
| O=C(OC1OC[C@@H](OC(=O)c2ccc(O)c(O)c2)[C@H](OC(=O)c2ccc(O)c(O)c2)[C@H]1OC(=O)c1ccc(O)c(O)c1)c1ccc(O)c(O)c1 (stereo not given in full) | – | 3 µM | – |
| CC(C)(C)[Si](C)(C)Oc1cc(C(=O)OCC(COC(=O)c2cc(Br)c(O[Si](C)(C)C(C)(C)C)c(O[Si](C)(C)C(C)(C)C)c2)OC(=O)c2cc(Br)c(O[Si](C)(C)C(C)(C)C)c(O[Si](C)(C)C(C)(C)C)c2)cc(Br)c1O[Si](C)(C)C(C)(C)C | 12% | – | – |
| COc1cc(C(=O)OCCOC(=O)c2cc(Br)c(OC)c(OC)c2)cc(Br)c1OC | – | > 20 µM | – |
| O=C(OCC(COC(=O)c1cc(O)c(O)c(Br)c1)OC(=O)c1cc(O)c(O)c(Br)c1)c1cc(O)c(O)c(Br)c1 | 95.5% | 0.24 µM | IC50 [8]: 1.98 µM; IC50 [9]: Not Active; inhibition [11]: < 25%; Ratio IC50 [12]: 8; IC50 [14]: 4.53 µM |
| COc1cc(C(=O)OCC(COC(=O)c2cc(Br)c(OC)c(OC)c2)OC(=O)c2cc(Br)c(OC)c(OC)c2)cc(Br)c1OC | – | > 20 µM | Activity [3]: inactive |
| COc1cc(C(=O)O[C@@H]2OC[C@@H](OC(=O)c3cc(Br)c(O)c(OC)c3)[C@H](OC(=O)c3cc(Br)c(O)c(OC)c3)[C@H]2OC(=O)c2cc(Br)c(O)c(OC)c2)cc(Br)c1O | – | 0.75 µM | – |
| CC(C)(C)[Si](C)(C)Oc1cc(C(=O)OC[C@H]2OC(OC(=O)c3cc(Br)c(O[Si](C)(C)C(C)(C)C)c(O[Si](C)(C)C(C)(C)C)c3)[C@H](OC(=O)c3cc(Br)c(O[Si](C)(C)C(C)(C)C)c(O[Si](C)(C)C(C)(C)C)c3)[C@@H]2OC(=O)c2cc(Br)c(O[Si](C)(C)C(C)(C)C)c(O[Si](C)(C)C(C)(C)C)c2)cc(Br)c1O[Si](C)(C)C(C)(C)C (stereo not given in full) | 43.6% | – | – |
| COc1cc(C(=O)OCCOC(=O)c2cc(Br)c(O)c(OC)c2)cc(Br)c1O | – | > 20 µM | – |
